Here are results for 37 compounds from ChEMBL document CHEMBL3822443, “Looking for new antiplasmodial quinazolines: DMAP-catalyzed synthesis of 4-benzyloxy- and 4-aryloxy-2-trichloromethylquinazolines and their in vitro evaluation toward Plasmodium falciparum” (Eur J Med Chem, 2016).

One data set relates to Plasmodium falciparum. Briefly: Antiplasmodial activity against chloroquine/purimethamine/proguanil-resistant Plasmodium falciparum K1 infected in human A+ erythrocytes assessed as reduction in parasitaemia measured after 72 hrs by SYBR Green I fluorescence-based assay. The conditions noted are these: K1, 72 h. The format is functional, organism-based.
Data set [1] can be described thus: Cytotoxicity against human HepG2 cells measured after 72 hrs by MTT assay. The format is cell-based. In short, it runs like this:
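Cells seeded at 5.10³ per well in complete medium at 37 °C, humidified 6% CO₂, and left 24 h. Compound was added in DMSO (final under 0.5% v/v) over a range of concentrations for 72 h at 37 °C, in triplicate. Wells were checked under the microscope for precipitate. MTT (0.5 mg/mL in FCS-free medium) was added for 2 h, then A570 read with a 630 nm reference. Viability was taken as % of control, CC50 from dose–response, mean of three independent experiments.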

Data set [2] can be described thus: Selectivity index, ratio of CC50 for human HepG2 cells to IC50 for chloroquine/purimethamine/proguanil-resistant Plasmodium falciparum K1. Format: functional. A digest of the protocol:
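SI = CC50/IC50 (K1). […] MTT at 0.5 mg/mL was added for 2 h, and absorbance read at 570 nm against 630 nm reference. Viability was taken as % of control, and CC50 is the mean of three independent experiments.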

Data set [3] can be described thus: Solubility of compound in RPMI1640 culture medium containing 25mM HEPES, 25 mM NaHCO3 and 10% A+ human serum. The format is physicochemical.

As usually defined, the IC50 is the concentration that inhibits the measured activity by half. By CC50 is commonly meant the concentration giving 50% cytotoxicity. Higher therefore signals better tolerance by the cells.

Take `N#CC(Oc1nc(C(Cl)(Cl)Cl)nc2ccccc12)c1ccccc1` (configuration not stated): in the data set with Plasmodium falciparum, the IC50 was determined as 1.5 µM. This compound yielded a CC50 at 72 h in data set [1] of 25.7 µM. For the same compound, the “Ratio CC50/IC50” value in data set [2] came out at 17.1. Also, in data set [3], the solubility entry is reported as “soluble”.
In the same order, the values of `Clc1ccc(Oc2nc(C(Cl)(Cl)Cl)nc3ccccc23)c(Cl)c1` are 1.2 µM, 22.1 µM, 18.4 and “soluble”.
In the same order, the values of `Clc1ccc(COc2nc(C(Cl)(Cl)Cl)nc3ccccc23)cc1` are 2.5 µM, 33.4 µM, 13.4 and “soluble”.
`ClC(Cl)(Cl)c1nc(Oc2cccc(Br)c2)c2ccccc2n1`: the IC50 in the data set on Plasmodium falciparum came to 2.3 µM. This compound returned a CC50 at 72 h in data set [1] of 36.7 µM. Besides, the “Ratio CC50/IC50” value in data set [2] was determined as 16. Further, in data set [3], the solubility entry is listed as “soluble”.
`COc1cc(C=O)cc([N+](=O)[O-])c1Oc1nc(C(Cl)(Cl)Cl)nc2ccccc12`: in the data set on Plasmodium falciparum, the IC50 was above 10 µM. In data set [1], the midpoint of cytotoxicity, the CC50 at 72 h, lay at 57 µM. The “Ratio CC50/IC50” value in data set [2] is listed as below 5.7. Besides, the solubility result in data set [3] is “soluble”.
Consider `COc1ccc(COc2nc(C(Cl)(Cl)Cl)nc3ccccc23)cc1OC`, for which, in the data set with Plasmodium falciparum, the IC50 is 3.9 µM. In data set [1], this compound gave a CC50 at 72 h of 118 µM. Also, the “Ratio CC50/IC50” value in data set [2] came to 30.6. In addition, the solubility entry in data set [3] is “soluble”.
In the same order, the values of `Cc1occc(=O)c1Oc1nc(C(Cl)(Cl)Cl)nc2ccccc12` are above 10 µM, 62.7 µM, below 6.3 and “soluble”.
For `ClC(Cl)(Cl)c1nc(OCc2cccc(OCc3ccccc3)c2)c2ccccc2n1`, the half-inhibitory concentration (IC50) in the data set with Plasmodium falciparum came out at 3.8 µM. In data set [1], this compound gave a CC50 at 72 h of 62.5 µM. Moreover, in data set [2], the “Ratio CC50/IC50” value came to 16.4. Also, in data set [3], the solubility result is recorded as “soluble”.
In data set [1], `COc1cccc(Oc2nc(C(Cl)(Cl)Cl)nc3ccccc23)c1` gave a CC50 at 72 h of 0.5 µM. Also, in data set [2], the “Ratio CC50/IC50” value worked out at 0.3. Moreover, in data set [3], the solubility entry was “soluble”.
As for `CC(=O)c1ccccc1Oc1nc(C)nc2ccccc12`, in the data set on Plasmodium falciparum, the IC50 is above 15 µM. Besides, the solubility result in data set [3] was “soluble”.
With `CC(Oc1nc(C(Cl)(Cl)Cl)nc2ccccc12)c1ccccc1` (configuration not stated), the IC50 in the data set on Plasmodium falciparum was determined as 3.3 µM. The CC50 at 72 h in data set [1] is 39.9 µM. For the same compound, the “Ratio CC50/IC50” value in data set [2] came to 12.1. In addition, in data set [3], the solubility result is “soluble”.
Taken in the same sequence, the figures for `ClC(Cl)(Cl)c1nc(OCc2ccccc2)c2ccccc2n1` were 2 µM, 43.8 µM, 21.9 and “soluble”.
Taken in the same sequence, the figures for `O=[N+]([O-])c1ccccc1COc1nc(C(Cl)(Cl)Cl)nc2ccccc12` were 2.3 µM, above 10 µM, above 4.3 and “Insoluble”.
Taken in the same sequence, the figures for `C#CC(Oc1nc(C(Cl)(Cl)Cl)nc2ccccc12)c1ccccc1` (configuration not stated) were 2.4 µM, 24.6 µM, 10.2 and “soluble”.
`Cc1ccc(COc2nc(C(Cl)(Cl)Cl)nc3ccccc23)cc1`: the IC50 with Plasmodium falciparum is 4 µM. In data set [1], this compound registered a CC50 at 72 h of 50.9 µM. The “Ratio CC50/IC50” value in data set [2] stood at 12.7. Also, the solubility entry in data set [3] is reported as “soluble”.
Turning to `O=Cc1ccccc1Oc1nc(C(Cl)(Cl)Cl)nc2ccccc12`, the IC50 with Plasmodium falciparum turned out to be 10 µM. In data set [1], this compound yielded a half-maximal cytotoxic concentration (CC50) at 72 h of 75 µM. Also, in data set [2], the “Ratio CC50/IC50” value stood at 7.5. Further, in data set [3], the solubility result was “soluble”.
In the same order, the values of `CC(=O)c1ccc(Oc2nc(C(Cl)(Cl)Cl)nc3ccccc23)cc1` are 2.3 µM, 49.5 µM, 21.5 and “soluble”.
In the same order, the values of `ClC(Cl)(Cl)c1nc(Oc2ccc3ccccc3n2)c2ccccc2n1` are above 10 µM, 30.3 µM, below 3 and “soluble”.
Regarding `O=c1cc(Oc2nc(C(Cl)(Cl)Cl)nc3ccccc23)c2ccccc2o1`, the IC50 in the data set with Plasmodium falciparum is above 10 µM. In data set [1], this compound registered a CC50 at 72 h of 59 µM. In data set [2], the “Ratio CC50/IC50” value is given as below 5.9. In data set [3], the solubility result is “soluble”.
In the same order, the values of `Fc1c(F)c(F)c(Oc2nc(C(Cl)(Cl)Cl)nc3ccccc23)c(F)c1F` are 4.4 µM, 43.7 µM, 9.9 and “soluble”.
In the same order, the values of `CC(Oc1nc(C(Cl)(Cl)Cl)nc2ccccc12)c1ccc(Cl)cc1Cl` (configuration not stated) are 4.2 µM, 30.2 µM, 7.2 and “soluble”.
In the same order, the values of `CC(=O)c1ccccc1Oc1nc(C(Cl)(Cl)Cl)nc2ccccc12` are 1.5 µM, 40 µM, 26.7 and “soluble”.
Turning to `CC(Oc1nc(C(Cl)(Cl)Cl)nc2ccccc12)c1ccc(Cl)cc1` (configuration not stated), the IC50 in the data set on Plasmodium falciparum came to 3.5 µM. In data set [1], this compound returned a CC50 at 72 h of 25.1 µM. Moreover, the “Ratio CC50/IC50” value in data set [2] is reported as 7.2. Further, the solubility result in data set [3] is reported as “soluble”.
In the same order, the values of `O=[N+]([O-])c1cc2c(cc1COc1nc(C(Cl)(Cl)Cl)nc3ccccc13)OCO2` are 3.1 µM, 28.7 µM, 9.3 and “soluble”.
Taken in the same sequence, the figures for `O=[N+]([O-])c1ccc(COc2nc(C(Cl)(Cl)Cl)nc3ccccc23)cc1` were 1.8 µM, 34.9 µM, 19.4 and “soluble”.
Taken in the same sequence, the figures for `FC(F)(F)c1ccc(COc2nc(C(Cl)(Cl)Cl)nc3ccccc23)cc1` were 2.8 µM, 27.8 µM, 9.9 and “soluble”.
In the case of `O=[N+]([O-])c1ccc(/C=C/COc2nc(C(Cl)(Cl)Cl)nc3ccccc23)cc1`, the IC50 with Plasmodium falciparum turned out to be 2.6 µM. Also, the CC50 at 72 h in data set [1] worked out at 31.2 µM. The “Ratio CC50/IC50” value in data set [2] stood at 12. In data set [3], the solubility result is listed as “soluble”.
As to `C[C@H]1c2cccc(O)c2C(=O)C2=C(O)[C@]3(O)C(=O)C(C(N)=O)=C(O)[C@@H](N(C)C)[C@@H]3[C@@H](O)[C@@H]21.O` [DOXYCYCLINE], the “Ratio CC50/IC50” value in data set [2] is given as 3.3.
Regarding `ClC(Cl)(Cl)c1nc(Oc2ccc(Br)cc2)c2ccccc2n1`, the IC50 in the data set with Plasmodium falciparum turned out to be 1.8 µM. This compound also displayed a CC50 at 72 h in data set [1] of 45 µM. Also, the “Ratio CC50/IC50” value in data set [2] turned out to be 25. Besides, the solubility entry in data set [3] was “soluble”.
Taken in the same sequence, the figures for `CC(=O)c1cccc(Oc2nc(C(Cl)(Cl)Cl)nc3ccccc23)c1` were 1.7 µM, 1 µM, 0.6 and “soluble”.
Take `Cc1cc(Oc2nc(C(Cl)(Cl)Cl)nc3ccccc23)ccc1Cl`: the IC50 with Plasmodium falciparum came to 0.9 µM. It took 5.3 µM to reach half-maximal cytotoxicity in data set [1] (CC50 at 72 h). Also, the “Ratio CC50/IC50” value in data set [2] is 5.9. Also, the solubility entry in data set [3] is reported as “soluble”.
Taken in the same sequence, the figures for `COc1ccc(COc2nc(C(Cl)(Cl)Cl)nc3ccccc23)cc1` were above 10 µM, 90.3 µM, below 9 and “soluble”.
Taken in the same sequence, the figures for `ClC(Cl)(Cl)c1nc(Oc2ccccc2Br)c2ccccc2n1` were 1.9 µM, 26.2 µM, 13.8 and “soluble”.
In the same order, the values of `O=[N+]([O-])c1cccc(COc2nc(C(Cl)(Cl)Cl)nc3ccccc23)c1` are 2.2 µM, 29.9 µM, 13.6 and “soluble”.
On to `ClC(Cl)(Cl)c1nc(Oc2c(Br)cc(Br)c3cccnc23)c2ccccc2n1`, for which, in the data set with Plasmodium falciparum, the IC50 was above 10 µM. Further, the CC50 at 72 h in data set [1] is 4.9 µM. For the same compound, the “Ratio CC50/IC50” value in data set [2] is below 0.5. For the same compound, in data set [3], the solubility result was “soluble”.
Taken in the same sequence, the figures for `CC(C)c1ccc(COc2nc(C(Cl)(Cl)Cl)nc3ccccc23)cc1` were above 10 µM, 33.3 µM, below 3.3 and “soluble”.
Taken in the same sequence, the figures for `N#Cc1ccc(Oc2nc(C(Cl)(Cl)Cl)nc3ccccc23)cc1` were 1.6 µM, above 8 µM, above 5 and “Insoluble”.
